CHOP inhibitor = inhibitors of CHOP promoter induction, primary screen, cell-based, unfolded protein response, luciferase reporter. CHO-K1 CHOP-promoter luciferase, tunicamycin-induced, 15-18 h. inhibition, % at 10 µM. 220,000 tested, 3.8% active;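 active = compounds that reduced the stress-induced luciferase reporter signal by more than about 70% of percent inhibition, limit read from the data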;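 note: 0% = tunicamycin plus vehicle and 100% = wells without tunicamycin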
XBP1 UPR activ = activators of adaptive XBP1 UPR arm, primary screen, cell-based, CHO-XBP1 luciferase reporter, luminescence, uHTS; IRE1-XBP1 UPR activation; percent of tunicamycin response, DMSO as zero; activation, % at 20 µM; 330,000 tested, 0.33% active; AID 463104, 2010;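 active = versus positive control, 20 µM dose yields 30% or more activation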;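 note: 100% = tunicamycin at 10 µg/mL and 0% = DMSO only wells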
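Material: IRE1-XBP1 luciferase reporter CHO line / Quantity: one thousand reporter cells per well / Buffer or medium: F12 with 10% serum / Compound: 20 µM single concentration, DMSO 1% / Times: 6 h treatment, 37 °C / Detection: Steady-Glo luciferase glow luminescence, 10 min after reagent addition / Benchmarks: tunicamycin high, DMSO low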
Jurkat NFkB inh = inhibitors of induced NF-kB luciferase reporter, primary screen, TCR NF-kB activation inhibitor project, cell-based, luminescence, uHTS; Jurkat, PMA/ionomycin-induced NF-kB luciferase reporter; inhibition, % at 4 µM; 330,000 tested, 0.53% active; AID 435003, 2010; in the data active = inhibition above about 50%
CHOP UPR activ = activators of apoptotic CHOP UPR arm, primary screen, cell-based, CHO-CHOP luciferase reporter, luminescence, uHTS; UPR activation; percent of tunicamycin response over DMSO baseline; activation, % at 10 µM; 330,000 tested, 0.34% active;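 active = at 10 µM dose, activation of 40% or more, normalized to positive control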;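 note: 100% = tunicamycin at 10 µg/mL and 0% = DMSO alone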
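Material: CHO-CHOP cells, stable luciferase reporter of PERK-eIF2a-CHOP signalling; quantity: 500 reporter cells seeded per well; buffer or medium: F12 medium containing 10% fetal bovine serum; compound: one dose, 10 µM in 0.5% DMSO; incubation: 6 h compound treatment, 37 °C; measured by: Steady-Glo luciferase luminescence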
697 NFkB inh = inhibitors of PMA/ionomycin-induced NF-kB reporter, 697 cells, primary screen, B-cell NF-kB inhibitor project, cell-based, luminescence, uHTS. AID 435022, 2010. inhibition, % at 4 µM. 330,000 tested, 0.33% active. 697 B-cell NF-kB luciferase reporter, 16 h; in the data active = inhibition above about 35%
CHOP UPR conf = activators of apoptotic CHOP UPR arm, confirmation, cell-based, CHO-CHOP luciferase reporter, single concentration; shares compounds with CHOP UPR activ; CHO-CHOP cells, CHOP-luciferase reporter luminescence; percent of tunicamycin response, DMSO as zero; activation, % at 10 µM; 1,000 tested, 64% active; in the data active = activation above about 33%;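 note: 0% = DMSO wells and 100% = tunicamycin 10 µg/mL wells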
Numbers without * were called inactive; · = not tested or not shown. Shown is part of a subset that was picked to be rich in hits.

SMILES | CHOP inhibitor | XBP1 UPR activ | Jurkat NFkB inh | CHOP UPR activ | 697 NFkB inh | CHOP UPR conf
COCCN(Cc1cc2ccc(C)cc2[nH]c1=O)S(=O)(=O)c1ccccc1 | · | 0 | -7 | 0 | 12 | ·
Cc1ccc2c(c1)c(N=Nc1ccc([N+](=O)[O-])cc1)c(O)n2C | · | 99* | 10 | 73* | 13 | 3
O=C(/C(=C/c1ccc(Cl)cc1)c1nc2ccccc2[nH]1)c1cccs1 | -127 | -5 | 40 | 87* | -137 | 85*
CCn1ncc([N+](=O)[O-])c1C(=O)Nc1ccc(C)c(C)c1 | · | -4 | -19 | 0 | 0 | ·
O=C(Nc1ccc(O)c2c(=O)cc(-c3cccc(Cl)c3)oc12)c1ccccc1Cl | 51 | 15 | -2 | 52* | -18 | 46*
CC1CCC(C(C)C)C(OC(=O)C2=C3c4ccccc4S(=O)(=O)N3CC2)C1 (centres undefined) | 8 | -1 | 2 | -1 | -37 | ·
C[C@@]12CCC3[C@@](CCC4[C@@]3(C)CCC[C@@]4(C)C(=O)Nc3ccc(Cl)cc3)(CC1=O)C2 (some centres undefined) | · | -2 | 5 | 3 | 16 | ·
COc1ccc2oc(C)c(C(=O)c3ccc(C)cc3)c2c1 | · | 0 | -8 | 1 | -12 | ·
COc1ccc(O)c(/C=N/Nc2nc(Nc3ccccc3)nc(-n3nc(C)cc3C)n2)c1 | 11 | 0 | 20 | 102* | 28 | 112*
O=C1CC2CCCN2C=C1I (centres undefined) | · | -2 | 4 | -1 | 6 | ·
COc1cc(NC(=O)CNc2cccc(S(=O)(=O)N3CCOCC3)c2)cc(OC)c1 | · | 4 | 11 | 41* | -13 | -2
O=C(CNC(=O)c1[nH]cnc1C(=O)NC(c1ccccc1)c1ccccc1)OCc1ccccc1 | · | -3 | -1 | 2 | 12 | ·
Cc1nc([N+](=O)[O-])c(Br)n1CC(=O)c1ccc(Br)cc1 | -31 | -3 | 9 | 75* | -5 | 43*
COc1ccc(Cl)cc1NC(=O)COC(=O)C1CCCCC1 | · | 0 | 2 | 4 | 12 | ·
O=C(Cc1ccc(NS(=O)(=O)c2ccc(Cl)c(Cl)c2)cc1)NCCN1CCOCC1 | · | 1 | 2 | 1 | -1 | ·
S=C(Nc1ccc(Nc2ccccc2)cc1)Nc1ccccn1 | 0 | -2 | 18 | 2 | -63 | ·
CCOC(=O)C1=C(COC(=O)c2ccc3ccccc3c2O)NC(=O)NC1C (centres undefined) | · | 7 | -19 | 2 | -10 | ·
Cc1cc(N/N=C/c2cccc(Cl)c2)nc(-n2nc(C)cc2C)n1 | -29 | 6 | 3 | 51* | 10 | 7
CCOc1ccc(/C=N/NC(=O)Cc2csc(Nc3cccc(C(F)(F)F)c3)n2)c(OCC)c1 | 21 | -1 | -10 | 4 | -9 | ·
Cc1cc(C)nc(Sc2ncnc(N)c2[N+](=O)[O-])n1 | 102* | -8 | 9 | 95* | -13 | 9
COc1ccc(S(=O)(=O)N2CCC(C(=O)NC3CCCCC3C)CC2)cc1 (centres undefined) | · | -2 | 5 | -1 | 17 | ·
C=CCn1c(O)c(N=NC(=S)Nc2ccccc2F)c2cc(S(=O)(=O)N3CCOCC3)ccc21 | -28 | -1 | 12 | 88* | -17 | 121*
O=C(CCS(=O)(=O)c1ccc(Cl)cc1)N1CCCc2ccccc21 | · | -6 | -58 | 1 | -52 | ·
N#C/C(=C/c1ccc(N2CCCCCC2)o1)c1ccc(F)cc1 | · | 0 | 24 | 98* | -34 | 22
CC(C)N1CSC(=S)N(Cc2ccccc2)C1 | 24 | 1 | 8 | 75* | 24 | 94*
SMILES | CHOP inhibitor | XBP1 UPR activ | Jurkat NFkB inh | CHOP UPR activ | 697 NFkB inh | CHOP UPR conf
CC(C)C(NC(=O)c1ccccc1)C(=O)OCn1nnc2ccccc2c1=O (centres undefined) | · | -1 | 8 | 0 | 6 | ·
CC1(C)CCC(NC(=O)[C@@H](N)CCC(=O)O)CC1 | 19 | · | · | · | · | ·
Cc1nn(CC2CC2)c(=O)n1-c1ccccc1 | 8 | 1 | 12 | 48* | 22 | -1
O=C(NCc1ccccn1)c1ccccc1OCc1ccc(Cl)cc1Cl | · | 0 | -9 | 9 | -12 | ·
O=C(Cc1ccc(F)cc1)NC1CCSC1=O (centres undefined) | 10 | 2 | -4 | 41* | 1 | -2
COc1ccc(-n2ncc(Cl)c(Cl)c2=O)cc1 | 70 | -7 | 28 | 50* | -5 | 23
OCCC1CN(C2CCN(c3ccccc3F)CC2)CCN1Cc1ccccc1 (centres undefined) | 30 | -1 | 2 | -3 | 6 | ·
CCOC(=O)c1ccc(N=C2C(=S)N(c3ccc(C(=O)OCC)cc3)C(=N)N2/N=C/c2ccccc2)cc1 | 43 | 10 | -12 | 53* | -15 | 37*
CCCC(=O)Nc1ccc2oc(=O)ccc2c1 | 4 | -2 | -3 | 0 | 15 | ·
COc1ccc(/C=N/Nc2cc(C)nc(-n3nc(C)cc3C)n2)cc1 | 61 | 8 | -4 | 52* | 5 | 33*
CC1=NOC(=O)/C1=C\c1ccc(-c2ccc(Cl)cc2Cl)o1 | 112* | 2 | 10 | 106* | 14 | 110*
COc1cc2c(cc1OC)C(c1ccccc1C(F)(F)F)CC(=O)N2 (centres undefined) | · | -4 | -3 | -3 | 8 | ·
CC(C)(C)N1CSC(=S)N(Cc2ccccc2)C1 | 1 | -1 | -9 | 86* | 2 | 82*
Cc1ccc([C@@H]2CC=C(C(=O)O)[C@H](c3ccccc3F)N2S(=O)(=O)c2ccccc2C)cc1 | · | 3 | -1 | -2 | -8 | ·
Cn1c2ccccc2c(=O)c2cc(C#CC3(O)CCCCC3)ccc21 | · | -8 | -81 | -6 | -152 | ·
Cc1ccc(NC(=O)C2CCCN2C(=O)c2cccs2)cc1C (centres undefined) | · | 0 | -11 | 0 | -7 | ·
Cc1ccc(S(=O)(=O)N(C(=O)c2ccncc2)c2ccc(OC(=O)c3ccncc3)c3ccccc23)c(C)c1 | -200 | -3 | 14 | 59* | -11 | 113*
O=C(CCl)Nc1ccc(-c2ccccc2)cc1 | -49 | 2 | -2 | 43* | -4 | 47*
COc1ccc(C(=O)CCS(=O)(=O)c2ccc(F)cc2)cc1OC | · | -9 | -11 | 44* | -4 | 11
O=C(c1ccc(Br)cc1)C(CN1CCOCC1)c1ccccc1 (centres undefined) | · | 0 | 33 | 105* | -89 | 137*
CCOC(=O)/C(=C\c1cccc(O)c1)c1nc2sc(C)c(C)c2c(=O)[nH]1 | -84 | -2 | 9 | 47* | 12 | 163*
Cc1cccc(NC(=O)C2CCN(S(=O)(=O)c3cccc4nonc34)CC2)c1 | · | 2 | 9 | 1 | 0 | ·
